# Test system: MS2 coat protein
# Experiment: apparent Kd, MS2 coat protein; higher = weaker binding; RNA-MaP array; FMN 200 µM where present
# Procedure, shortened: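 Stalled E. coli RNA polymerase transcribed the designs on Illumina sequencing-chip clusters. SNAP-549-labelled MS2 coat protein was titrated from 0.7 or 1.5 nM, doubling to 3 µM, without and then with constant ligand, in 100 mM Tris-HCl pH 7.5, 80 mM KCl, 4 mM MgCl2, BSA, DTT, yeast tRNA and Tween-20. Per-cluster binding curves were fitted to green signal normalised to red-channel RNA signal and control-cluster median Fmax. The apparent Kd is the median of the filtered fits.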
# [1] = designed as: OFF switch for flavin mononucleotide, no ligand
# [2] = ligand present: flavin mononucleotide, designed as: OFF switch for flavin mononucleotide
# [3] = designed as: ON switch for flavin mononucleotide, no ligand
# [4] = ligand present: flavin mononucleotide, designed as: ON switch for flavin mononucleotide
Sequence,apparent Kd [1],apparent Kd [2],apparent Kd [3],apparent Kd [4]
CUCCCAUGUGUAGGAUAUAGAAAACCGAAAUGGCUAGAAGGACACAUGAGGAUCACCCAUGUAACCUUAACUUAGUGUACCGGG,53.3 nM,124 nM,–,–
CUCUGCCGGCAGGAUAUUAGGUUACGAUGACGUUGAGAAGGGCUGACAUGAGGAUCACCCAUGUAGGGCUCCAU,18.8 nM,24.5 nM,–,–
CUCUUACAUGAGGAUCACCCAUGUGAGGAUAUAGCGGCCUGAUGAGGGAUCAACAUCGCUAGAAGGUACUUGGG,101 nM,106 nM,–,–
CUCUUAGCAGGAUAUACAUUAUCCCAGUCAUGGUCGGCGACACAUGAGGAUCACCCAUGUAGAAGGGCUAUGAG,23.4 nM,52.8 nM,–,–
CUCUUGUGAGGAUAUCAGUAGUAAAAAAAUAAAAUUACUACUGAGAAGGCACAUGAGGAUCACCCAUGUGUCUU,14 nM,13.1 nM,–,–
CUCUUUUAAGGAUAUACAUGAGGAUCACCCAUGUGCAUAGGUAUGUCCGGGUCCUGGAGUAGAAGGUGGGACGG,70.3 nM,58.4 nM,–,–
CUGAAGUCAGGAUAUCGUUAAUUUAGUUGUUUGUAUUAGUUCGAGAAGGGACAUGAGGAUCACCCAUGUAAGUU,33.6 nM,51.3 nM,–,–
CUGAGCCUAGGAUAUACUGGCUGUAAGCUUGAUGCCUGCACACAUGAGGAUCACCCAUGUAGAAGGAGGCCAGG,17.2 nM,21.1 nM,–,–
CUGAUGUUAGGAUAUCAGGCGCCCGCCACUGGCAAAGCGCAUGAGAAGGGACAUGAGGAUCACCCAUGUAGUAA,28.2 nM,47.6 nM,–,–
CUGAUGUUAGGAUAUCAGGUUGCGCGCGAAGGCGCGCGGCAUGAGAAGGAACAUGAGGAUCACCCAUGUGACGA,39.7 nM,148 nM,–,–
CUGAUGUUAGGAUAUCAGGUUGUGCGCGAAGGCGGGCGGCAUGAGAAGGAACAUGAGGAUCACCCAUGUGACGA,29.4 nM,85 nM,–,–
CUGCCGUAGGAGAAGGACGGCGGGUUAUUUUUGUACAUGAGGAUCACCCAUGUAGGAUAUCCUACGUCAGGCGACCUACUACAG,33 nM,34.5 nM,–,–
CUGCUCCGUGUAGGAUAUGCAUACUCCCACUAUGCAGAAGGACAUGAGGAUCACCCAUGUAUGUUAUUAUCACGUGUAGCGUAC,28.7 nM,72.9 nM,–,–
CUGGACGUCGUAGGAUAUGUAGGAUAUUCCUACAUGAGGAUCACCCAUGUUGACAUGGAAGAAGGACAGAAGGACGAUGUCCAU,–,–,229 nM,4.55 nM
CUGGGCCAGGAGAAGGGCUAGAGUGUGAUAUAUUUGCCCGCGAGCACAUGAGGAUCACCCAUGUAGCAGGAUAUCCAAGCCGGU,8.38 nM,15.8 nM,–,–
CUGGUUGUCGUAGGAUAUGUAGGAUAUUCCUACAUGAGGAUCACCCAUGUUCGCAUGGAAGAAGGACAGAAGGACGAUGACCAG,–,–,621 nM,24.9 nM
CUGUACAUAUCAGGAUAUCUAUUUCCUACAUGAGGAUCACCCAUGUAGGUGAUCACCCAAGUAAAGGAGAAGGGAUAUGUAUAG,–,–,66.4 nM,23.7 nM
CUGUCCCAAGGAUAUACAUCAGUCCCAGGGUGCCGCAUAAGACAUGAGGAUCACCCAUGUAGAAGGUGGAGACC,96.7 nM,92.6 nM,–,–
CUGUGACGGUGCGCAAGUGGACGGAGAAGGCAGACAUGAGGAUCACCCAUGUGAGCCUGCUAUUCUGAGGAUAUCCGUUCGUAC,27 nM,132 nM,–,–
CUGUUCAGUGUAGGAUAUGCAUAUUCCCAUUAUGCAGAAGGACAUGAGGAUCACCCAUGUAUGUUAUUAUCAUGUGUUACAUGC,33.6 nM,124 nM,–,–
CUUAAGGCAGGAUAUGCUUUUUGUGACAUGAGGAUCACCCAUGUGAUGCAGUUUGGGUUUGCAGAAGGGCCUGAGU,111 nM,61.1 nM,–,–
CUUCAGUGAGGAUAUGGCAUGCGCUGAUAAGCGCUCUCACGCCAGAAGGCACAUGAGGAUCACCCAUGUAAAAC,39.1 nM,152 nM,–,–

Sequence,apparent Kd [1],apparent Kd [2],apparent Kd [3],apparent Kd [4]
CUUCUGUCAGGAUAUGCGAAUCACCACUAGGUCAGUGGUGAGCAGAAGGGACAUGAGGAUCACCCAUGUAAAGU,37 nM,166 nM,–,–
CUUGUGUGAGGAUAUGACAAUGGUAUCUUCGGAUACCAUUGUCAGAAGGUACAUGAGGAUCACCCAUGUAGAUC,91 nM,140 nM,–,–
CUUGUUGUCGAGGAUAUGCACCAGCUCACUGACGCAGAAGGCGACACAUGAGGAUCACCCAUGUCAGUUCGCGU,37.4 nM,225 nM,–,–
CUUGUUUAUGUGAGGAUAUACUGUUAGUAUAGUUUGUAGAAGGUACAUGAGGAUCACCCAUGUUUAUUACUCUU,13.7 nM,13.8 nM,–,–
CUUUAGCUAGGAUAUACAUGAGGAUCACCCAUGUUAGCGGCCAAUUGGACCGCGGGUUGUAGAAGGAGCAUUAA,37.5 nM,50.3 nM,–,–
CUUUCCAGGUAGAAGGGAUUACUACAUGAGGAUCACCCAUGUCGAUUGAUCAGGAUAUGCCUGUCACGACGCGUGAUGCUAGAG,–,–,322 nM,66.3 nM
CUUUCGUGAGGAUAUGUGGCUUCGAUCGUGAAAUCGAGGCUACAGAAGGCACAUGAGGAUCACCCAUGUUCCUC,34.3 nM,410 nM,–,–
CUUUCGUUAGCAGGAUAUGGACAGGCCUGUCCGUCUUGAGUCUGUAACAUGAGGAUCACCCAUGUCCAGAAGGGCUCGAAGGGA,8.04 nM,15 nM,–,–
CUUUUGUGAGGAUAUCAGUAGUAAAAAAAUAAAUUUACUACUGAGAAGGCACAUGAGGAUCACCCAUGUUCCUC,42.2 nM,296 nM,–,–
CUUUUGUGAGGAUAUCAGUAGUAAUAAAAUAAAAUUACUACUGAGAAGGCACAUGAGGAUCACCCAUGUUCCUC,40 nM,182 nM,–,–
CUUUUGUGAGGAUAUCAGUAGUAAUACAAUAGUAUUACUAUUGAGAAGGCACAUGAGGAUCACCCAUGUUCCUC,39.4 nM,156 nM,–,–
CUUUUGUGAGGAUAUCAGUUGUAAAAAAAUAAAAUUACUACUGAGAAGGCACAUGAGGAUCACCCAUGUUCCUC,35 nM,140 nM,–,–
CUUUUGUGAGGAUAUCGGUAGUAAUACAAUAGUAUUACUACUGAGAAGGCACAUGAGGAUCACCCAUGUUCCUC,49.2 nM,305 nM,–,–
CUUUUGUGAGGAUAUUAGUAGUAAAUAAAUAAAAUUACUACUGAGAAGGCACAUGAGGAUCACCCAUGUUUCUC,32.4 nM,284 nM,–,–
CUUUUGUGAGGAUAUUAGUAGUAAAUAAAUUAAAUUACUACUGAGAAGGCACAUGAGGAUCACCCAUGUUCCUC,31.3 nM,243 nM,–,–
GAAAACAGAGGAUAUACAAAAUUGACACGAAAGGUGCAAAAACAUGAGGAUCACCCAUGUAGAAGGCUGAAGAA,24.8 nM,22 nM,–,–
GAAAAGCGAGGAUAUACAUGAGGAUCACCCAUGUGUUGGGUGCGUUGGCUAGUCGUCUGUAGAAGGCGCACAAA,904 nM,466 nM,–,–
GAAAAGGUAGGAUAUACGAAAAAAAAGGGUAGAAAAAAAACACAUGAGGAUCACCCAUGUAGAAGGACCAAAAG,31.9 nM,94.1 nM,–,–
GAAACGCUUGACAUGAGGAUCACCCAUGUUAGAUUGUUAUGUCAGGAUAUAGUCUAGAAACUAGACUAGAAGGGAUAUGUUUCU,–,–,438 nM,107 nM
GAAAGGUCAGGAUAUACGUUAUGCUAGUGCUCGUACUAUAAGUAGAAGGGACAUGAGGAUCACCCAUGUGAUAA,54.8 nM,79.4 nM,–,–
GAACGUGACAUGAGGAUCACCCAUGUUGCCUGAGCCAGGUCGUAGGAUAUCCUGAUGAUUAAUUUGGAGAAGGGCGACUGGGAA,–,–,34.4 nM,14.3 nM

# Source: the EternaBench riboswitch data
